Measurements pooled from the literature.
pIC50, pKd, pKi: −log10 of the molar value.
SLC2A9: Solute carrier family 2, facilitated glucose transporter member 9 (SLC2A9, Homo sapiens, UniProt Q9NRM0)

| SMILES | target | assay | setting | endpoint | value |
| --- | --- | --- | --- | --- | --- |
| COc1ccc(C[C@H]2COC(=O)[C@@H]2Cc2ccc(OCC(=O)Nc3ccc(C(=O)Nc4ccccc4N)cc3)c(OC)c2)cc1OC | Histone deacetylase 4 (HDAC4, Homo sapiens, UniProt P56524) | enzyme activity, inhibitor | – | pIC50 | < 5.00 |
| CCOC(=O)/C=C/C(=O)[C@H](CC(C)C)NC(=O)[C@H](Cc1ccccc1)NC(=O)[C@H](Cc1ccccc1)N=[N+]=[N-] (mixture of isomers) | Procathepsin L (CTSL, Homo sapiens, UniProt P07711) | enzyme activity, inhibitor | – | pIC50 | 6.89 |
| O=C(C=Cc1ccccc1)Nc1cc(-c2ccnc(N3CCC(O)CC3)c2)ccn1 | Nuclear receptor subfamily 4immunitygroup A member 1 (NR4A1, Homo sapiens, UniProt P22736) | binding, SPR | – | pKd | 6.92 |
| N[C@@H](Cc1ccccc1)C(=O)O | Alkaline phosphatase, placental type (Homo sapiens, UniProt P05187) | enzyme activity, inhibitor | – | pIC50 | 4.08 |
| CCCCCCCc1cc(O)cc(=O)o1 | Aldo-keto reductase family 1 member C3 (AKR1C3, Homo sapiens, UniProt P42330) | enzyme activity, inhibitor | – | pIC50 | 4.98 |
| O=C(c1ccc(OCCN2CCCCC2)cc1)c1c(-c2ccc(O)cc2)sc2cc(O)ccc12 | Protein disulfide-isomerase (P4HB, Homo sapiens, UniProt P07237) | binding, SPR | – | pKd | 7.53 |
| Nc1ncnc2c1ncn2[C@@H]1O[C@H](COP(=O)(O)CP(=O)(O)OP(=O)(O)O)[C@@H](O)[C@H]1O | P2X purinoceptor 1 (P2RX1, Homo sapiens, UniProt P51575) | binding, radioligand | – | pKd | 7.37 |
| Nc1ncnc2c1ncn2[C@@H]1O[C@H](CO)[C@@H](O)[C@H]1O | SLC2A9 | transporter uptake, inhibitor, radiometric | oocytes | pIC50 | < 2.40 |
| N=c1c[n+](N2CCOCC2)[n-]o1 | NAD-dependent protein deacetylase sirtuin-1 (SIRT1, Homo sapiens, UniProt Q96EB6) | enzyme activity, inhibitor | – | pIC50 | 5.15 |
| O=C1CCc2ccccc2O1 | cah (Neisseria gonorrhoeae, UniProt Q50940) | enzyme activity, inhibitor, stopped-flow | – | pKi | 4.59 |
| Cc1ccc2oc(=O)cc(NCCO)c2c1 | Alpha-1B adrenergic receptor (Adra1b, Rattus norvegicus, UniProt P15823) | calcium signal, antagonist | – | pIC50 | 3.75 |
| Cn1c(=O)c2c(ncn2C)n(C)c1=O | SLC2A9 | transporter uptake, inhibitor, radiometric | oocytes | pIC50 | < 3.00 |
